In ChEMBL document CHEMBL1649309, “Foreign travel is a major risk factor for colonization with Escherichia coli producing CTX-M-type extended-spectrum beta-lactamases: a prospective study with Swedish volunteers” (Antimicrob Agents Chemother, 2010):
Active and inactive are the calls of the source. The calls are words filed in the database; no cut-off is given here.

Columns and labels:
Format in all cases: functional, organism-based
Escherichia coli [1] = assay: Antimicrobial activity against ESBL producing Escherichia coli assessed as susceptible isolates by Etest
Outline: (§1)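 24 ESBL-producing E. coli strains acquired during travel, isolated from post-travel rectal swabs of Swedish travellers. Swabs were enriched in LB broth with cefotaxime 2.5 μg/ml, then plated on MacConkey agar with cefotaxime and ceftazidime discs, overnight at 35°C in room air. ESBL production was confirmed by disc-diffusion synergy test and CTX-M by PCR. Susceptibility was measured by Etest and interpreted per EUCAST guidelines.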

Escherichia coli [2] = assay: Antimicrobial activity against ESBL producing Escherichia coli assessed as resistant isolates by Etest; outline: as §1
Escherichia coli [3] = assay: Antimicrobial activity against ESBL producing Escherichia coli assessed as susceptible isolates by Etest in presence of beta-lactamase inhibitor Tazobactam; outline: as §1

Compound: C[C@@H](O)[C@H]1C(=O)N2C(C(=O)O)=C(SCCNC=N)C[C@H]12
- Activity (Escherichia coli [1]): Active

Compound: C[C@@H]1O[C@@H]1P(=O)(O)O
- Activity (Escherichia coli [2]): inactive

Compound: CCN1CCN(C(=O)N[C@@H](C(=O)N[C@@H]2C(=O)N3[C@@H]2SC(C)(C)[C@@H]3C(=O)O)c2ccccc2)C(=O)C1=O
- Activity (Escherichia coli [3]): Active

Compound: O=C1CN(/N=C/c2ccc([N+](=O)[O-])o2)C(=O)N1
- Activity (Escherichia coli [1]): Active

Compound: CC1(C)S[C@@H]2[C@H](/N=C/N3CCCCCC3)C(=O)N2[C@H]1C(=O)O
- Activity (Escherichia coli [1]): Active

Compound: NC[C@H]1O[C@H](O[C@H]2[C@H](O)[C@@H](O[C@H]3O[C@H](CO)[C@@H](O)[C@H](N)[C@H]3O)[C@H](N)C[C@@H]2N)[C@H](N)C[C@@H]1O
- Activity (Escherichia coli [2]): inactive

Compound: O=C(O)c1cn(C2CC2)c2cc(N3CCNCC3)c(F)cc2c1=O
- Activity (Escherichia coli [1]): Active

Compound: GENTAMICIN
- Activity (Escherichia coli [2]): inactive

Compound: C[C@@H](O)[C@H]1C(=O)N2C(C(=O)O)=C(S[C@@H]3CN[C@H](C(=O)Nc4cccc(C(=O)O)c4)C3)[C@H](C)[C@H]12
- Activity (Escherichia coli [1]): Active

Compound: C[C@@H](O)[C@H]1C(=O)N2C(C(=O)O)=C(S[C@@H]3CN[C@H](C(=O)N(C)C)C3)[C@H](C)[C@H]12
- Activity (Escherichia coli [1]): Active
